Assay results from article PMC9260860 (Biochemistry, 2021).

Columns and labels:
HpMTAN [1] = target: T1, HpMTAN (Helicobacter pylori, UniProt Q9ZMY2); assay type: biochemical
T1 sequence (Q9ZMY2 1-230): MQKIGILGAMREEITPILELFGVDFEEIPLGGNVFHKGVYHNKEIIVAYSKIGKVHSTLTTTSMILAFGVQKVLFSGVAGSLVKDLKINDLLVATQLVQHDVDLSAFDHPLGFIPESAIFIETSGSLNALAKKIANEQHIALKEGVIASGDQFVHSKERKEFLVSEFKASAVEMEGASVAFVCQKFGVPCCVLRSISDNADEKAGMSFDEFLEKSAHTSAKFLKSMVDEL

HpAFLDA = HpAFLDA (Helicobacter pylori, UniProt Q9ZMG8); experiment: HpAFLDA inhibition assay; assay type: biochemical, H. pylori strain J99
HpAFLDA (jhp0252) = target: T2, HpAFLDA (jhp0252) (Helicobacter pylori, UniProt Q9ZMG8); experiment: Enzymatic assay for HpAFLDA deaminase activity; assay type: biochemical, H. pylori strain J99; conditions: for fold difference of kcat/Km between AFL and adenosine: HpAFLDA, AFL greater than adenosine
T2 sequence (Q9ZMG8 1-409): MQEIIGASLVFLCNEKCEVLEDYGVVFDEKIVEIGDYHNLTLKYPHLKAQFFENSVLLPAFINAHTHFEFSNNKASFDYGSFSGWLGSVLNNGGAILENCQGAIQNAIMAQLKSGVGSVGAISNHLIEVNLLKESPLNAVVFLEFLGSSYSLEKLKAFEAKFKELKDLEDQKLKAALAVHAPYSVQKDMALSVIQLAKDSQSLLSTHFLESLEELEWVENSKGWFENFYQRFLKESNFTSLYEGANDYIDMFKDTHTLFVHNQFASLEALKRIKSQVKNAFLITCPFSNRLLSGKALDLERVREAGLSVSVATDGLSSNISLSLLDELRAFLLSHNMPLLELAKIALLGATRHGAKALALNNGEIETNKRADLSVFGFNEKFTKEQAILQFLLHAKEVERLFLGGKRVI

[2] = target: human adenosine deaminase (HsADA); conditions: cited from earlier work
H. pylori cells [3] = assay type: cell-based, Helicobacter pylori
H. pylori J99 = experiment: Inhibition of H. pylori growth in liquid culture; assay type: cell-based, Helicobacter pylori
HpMTAN [4] = target: T1, HpMTAN; experiment: AFL and FL hydrolysis by HpMTAN; assay type: biochemical
H. pylori cells [5] = experiment: Metabolism of AFL and FL by live H. pylori cell mixtures; assay type: cell-based, Helicobacter pylori; conditions: ~10^8 cells in PBS pH 7.0
Method in brief: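 Live cells were taken from overnight cultures and washed twice with PBS. Incubations were started by adding 25 μM AFL or FL to ~10^8 cells in PBS (pH 7.0). Metabolites were extracted with ice-cold acetonitrile/methanol/water (40:40:20) containing 0.1 M formic acid and a deuterated SAM internal standard. Extracts were dried, redissolved in water, and quantified by reversed-phase LC-MS/MS (ESI−, MRM).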

H. pylori = experiment: Metabolite supplementation of the growth medium, effect on H. pylori cell growth; assay type: cell-based, Helicobacter pylori
[6] = tested on: Sav2595, Acel0264, Dr0824, Nis0429; conditions: four enzymes, 30 °C; cited from earlier work
[7] = substrate: C[C@H]1O[C@@H](n2cnc3c(N)ncnc32)[C@H](O)[C@@H]1O; experiment: Enzymatic assay for HpAFLDA deaminase activity; assay type: biochemical, H. pylori strain J99; conditions: other: deamination by HpAFLDA, 50 mM HEPES pH 7.0, 25 °C
[8] = substrate: Nc1ncnc2c1ncn2[C@@H]1O[C@H](CCC(=O)c2cccc(C(=O)O)c2)[C@@H](O)[C@H]1O; experiment: Enzymatic assay for HpAFLDA deaminase activity; assay type: biochemical, H. pylori strain J99; conditions: other: deamination by HpAFLDA, 50 mM HEPES pH 7.0, 25 °C
[9] = substrate: Nc1ncnc2c1ncn2[C@@H]1O[C@H](CO)[C@@H](O)[C@H]1O; experiment: Enzymatic assay for HpAFLDA deaminase activity; assay type: biochemical, H. pylori strain J99; conditions: other: deamination by HpAFLDA, 50 mM HEPES pH 7.0, 25 °C
[10] = substrate: Nc1ncnc2c1ncn2[C@@H]1O[C@H](CCC(=O)c2cccc(C(=O)O)c2)[C@@H](O)[C@H]1O; experiment: AFL and FL hydrolysis by HpMTAN; assay type: biochemical, Helicobacter pylori; conditions: other: hydrolysis by HpMTAN, 50 mM HEPES pH 7.0
[11] = deamination by HpAFLDA, 50 mM HEPES pH 7.0, 25 °C

**Q.** For 5′-methylthioadenosine [MTA], which “catalytic efficiency of MTA hydrolysis relative to AFL hydrolysis” value (HpMTAN [1]) is on record?
**A.** > 100 fold

**Q.** For `CSC[C@H]1O[C@@H](n2cnc3c2N=CNC[C@H]3O)C[C@@H]1O` [(8R)-MT-2′d-CF, 5′-methylthio-2′-deoxycoformycin], which “inhibition of HpAFLDA activity” value (HpAFLDA; even at 10 μM) is on record?
**A.** did not inhibit

**Q.** Which Km (HpAFLDA (jhp0252); [11]) does the source give for `Nc1ncnc2c1ncn2[C@@H]1O[C@H](CSCC[C@H](N)C(=O)O)[C@@H](O)[C@H]1O` [SAH, S-adenosylhomocysteine] here?
**A.** 220 ± 50 µM

**Q.** And the kcat (HpAFLDA (jhp0252); [11])?
**A.** 0.12 ± 0.02 s⁻¹

**Q.** Which “fold difference of kcat/Km between AFL and adenosine” value (HpAFLDA (jhp0252)) does the source give for `Nc1ncnc2c1ncn2[C@@H]1O[C@H](CO)[C@@H](O)[C@H]1O` [adenosine] here?
**A.** 26 fold

**Q.** With `CCCSC[C@H]1O[C@@H](n2cnc3c2N=CNC[C@H]3O)C[C@@H]1O` [(8R)-PrT-2′d-CF, 5′-propylthio-2′-deoxycoformycin] as the molecule, how does the “inhibition of HpAFLDA (in words)” value (HpAFLDA) read?
**A.** showed some inhibition

**Q.** For `OC[C@H]1O[C@@H](n2cnc3c2N=CNC[C@H]3O)[C@H](O)[C@@H]1O` [(8R)-CF, Coformycin, reference compound], which Ki (HpAFLDA) is on record?
**A.** > 10 µM

**Q.** And the Ki values [2]?
**A.** submicromolar

**Q.** For `O[C@@H]1CNC=Nc2c1ncn2[C@H]1C[C@H](O)[C@@H](CSc2ccccc2)O1` [(8R)-PhT-2′d-CF, 5′-phenylthio-2′-deoxycoformycin], which “inhibition of HpAFLDA (in words)” value (HpAFLDA) is on record?
**A.** showed some inhibition

**Q.** For `CCCCSC[C@H]1CN(Cc2c[nH]c3c(N)ncnc23)C[C@@H]1O` [BTDIA, BuT-DADMe-ImmA], which “menaquinone-6 concentrations in lipid extracts” value (H. pylori cells [3]; BTDIA at 14 nM, p < 0.005) is on record?
**A.** decreased significantly

**Q.** And the “cellular DHFL concentrations” value (H. pylori cells [3]; BTDIA at its half-maximal inhibitory concentration (14 nM))?
**A.** Significant decreases

**Q.** With `O=C(O)c1cccc(C(=O)CC[C@H]2O[C@@H](n3cnc4c(=O)[nH]cnc43)[C@H](O)[C@@H]2O)c1` [FL, futalosine] as the molecule, how does the “reversal of MTCF growth inhibition by supplementation” value (H. pylori J99; 50 μM FL with 6-100 μM MTCF, 96 h) read?
**A.** partially reversed the growth inhibition

**Q.** What about the “hydrolysis by HpMTAN (in words)” value (HpMTAN [4]) of the same molecule?
**A.** not FL hydrolysis

**Q.** And the kcat (HpMTAN [4]; hydrolysis by HpMTAN, 50 mM HEPES pH 7.0)?
**A.** <1e-05 s⁻¹

**Q.** What about the “change of the FL concentration in live H. pylori cells” value (H. pylori cells [5]; 25 μM FL) of the same molecule?
**A.** no significant changes

**Q.** What about the “hypoxanthine formation in live H. pylori cells” value (H. pylori cells [5]; 25 μM FL) of the same molecule?
**A.** no hypoxanthine was formed

**Q.** What about the “effect of supplementation on cell growth” value (H. pylori; FL 1 to 200 μM) of the same molecule?
**A.** did not affect cell growth

**Q.** With `CSC[C@H]1O[C@@H](n2cnc3c2N=CNC[C@H]3O)[C@H](O)[C@@H]1O` [(8R)-MTCF, 5′-methylthiocoformycin] as the molecule, how does the “type of inhibition of HpAFLDA” value (HpAFLDA; second phase of inhibition after reaction for 30 min) read?
**A.** slow-onset inhibitor

**Q.** What about the IC50 (H. pylori J99; read-out: IC50, H. pylori growth, liquid medium, 72 h, microaerophilic, 37 °C) of the same molecule?
**A.** 14 ± 1 µM

**Q.** With `Nc1ncnc2c1ncn2[C@@H]1O[C@H](CCC(=O)c2cccc(C(=O)O)c2)[C@@H](O)[C@H]1O` [AFL, 6-Amino-6-deoxyfutalosine] as the molecule, how does the “fold difference of kcat/Km between AFL and adenosine” value (HpAFLDA (jhp0252)) read?
**A.** 26 fold

**Q.** And the kcat (HpAFLDA (jhp0252); [11])?
**A.** 0.62 s⁻¹

**Q.** And the “hydrolysis by HpMTAN (in words)” value (HpMTAN [4])?
**A.** capable of catalyzing only AFL hydrolysis

**Q.** What about the “conversion of the added metabolite by live H. pylori cells” value (H. pylori cells [5]; 25 μM AFL) of the same molecule?
**A.** readily converted AFL to FL and adenine

**Q.** What about the “effect of supplementation on cell growth” value (H. pylori; 200 μM AFL in the growth medium, BTDIA used to stress MK biosynthesis) of the same molecule?
**A.** did not cause a significant impact on cell growth

**Q.** What about the “catalytic efficiencies for AFL deamination” value [6] of the same molecule?
**A.** 4.8 × 10^6 to 7.9 × 10^5 M^−1 s^−1

B1: HpAFLDA (jhp0252) (Helicobacter pylori J99) (protein)
chain: MQEIIGASLVFLCNEKCEVLEDYGVVFDEKIVEIGDYHNLTLKYPHLKAQFFENSVLLPAFINAHTHFEFSNNKASFDYGSFSGWLGSVLNNGGAILENCQGAIQNAIMAQLKSGVGSVGAISNHLIEVNLLKESPLNAVVFLEFLGSSYSLEKLKAFEAKFKELKDLEDQKLKAALAVHAPYSVQKDMALSVIQLAKDSQSLLSTHFLESLEELEWVENSKGWFENFYQRFLKESNFTSLYEGANDYIDMFKDTHTLFVHNQFASLEALKRIKSQVKNAFLITCPFSNRLLSGKALDLERVREAGLSVSVATDGLSSNISLSLLDELRAFLLSHNMPLLELAKIALLGATRHGAKALALNNGEIETNKRADLSVFGFNEKFTKEQAILQFLLHAKEVERLFLGGKRVI
**Q.** Which results are given for B1?
**A.** kcat [7]: 1.6 ± 0.3 s⁻¹; kcat/Km [7]: 12000 M⁻¹ s⁻¹; Km [8]: 9 ± 1 µM; kcat [8]: 0.62 ± 0.03 s⁻¹; kcat/Km [8]: 68000 M⁻¹ s⁻¹; Km [9]: 170 ± 40 µM; kcat [9]: 0.44 ± 0.06 s⁻¹; kcat/Km [9]: 2600 M⁻¹ s⁻¹

B2: HpMTAN (Helicobacter pylori J99) (protein)
chain: MQKIGILGAMREEITPILELFGVDFEEIPLGGNVFHKGVYHNKEIIVAYSKIGKVHSTLTTTSMILAFGVQKVLFSGVAGSLVKDLKINDLLVATQLVQHDVDLSAFDHPLGFIPESAIFIETSGSLNALAKKIANEQHIALKEGVIASGDQFVHSKERKEFLVSEFKASAVEMEGASVAFVCQKFGVPCCVLRSISDNADEKAGMSFDEFLEKSAHTSAKFLKSMVDEL
**Q.** With B2 as the molecule, how does the Km [10] read?
**A.** 1.6 ± 0.3 µM

**Q.** And the kcat [10]?
**A.** 0.022 ± 0.02 s⁻¹

**Q.** And the kcat/Km [10]?
**A.** 14000 M⁻¹ s⁻¹
